In PubChem BioAssay:
Records with an inconclusive call do not appear.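 Rule for the calls, unless noted: active = growth inhibition above 25% in both replicates, a cutoff set 3 SD above the mean; inconclusive = above 25% in only one replicate; inactive = the rest.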

How the values were obtained:
[1] = OD615 S. cerevisiae growth inhibition, permissive medium, pilot counter-assay, permissive growth control for S. cerevisiae lifespan shortening project (AID 705); settings: OD615, 24 h, at 10 µM, active compounds read high
Method in brief: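 System: Engineered DeaD yeast | Buffer or medium: SC raffinose/galactose permissive medium | Doses: 10 µM single dose, 0.25% DMSO | Times: 24 h exposure, 30 °C | Measured by: OD615 turbidity read | Read-out: Yeast growth inhibition indicated by reduced 24 h OD615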

[2] = Restrictive medium S. cerevisiae growth inhibition, OD615, pilot screen of yeast lifespan reduction project, restrictive growth control (AID 706;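 active = growth inhibition above a set limit, 3 SD over mean compound inhibition, in both replicates, cut at about 43% in these data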;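 note: modified DeaD lifespan yeast strain shifted to restrictive glucose medium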); settings: OD615, 48 h, at 10 µM, active compounds read high
Method in brief: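 Assay system: engineered S. cerevisiae DeaD strain; Buffer or medium: CSMM-D glucose medium; Dosing: 10 µM compound, 0.25% DMSO; Times: cell pre-growth 4 h, compound exposure 48 h, 30 °C; Detection: absorbance (optical density) measured at 615 nm.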

[3] = viability gain of MRP-1-high H69AR cells under doxorubicin, pilot screen, MRP-1 activator project, CellTiter-Glo, duplicate (AID 807;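 active = viability increase at or above a cutoff of the median across tested compounds plus 3 SD, cut at about 8.5% in these data, passing the limit was not always enough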;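 note: compound pretreatment 18-22 h then 72 h combined with doxorubicin; 0% = doxorubicin alone and 100% = vehicle without doxorubicin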); settings: H69AR viability with doxorubicin, CellTiter-Glo luminescence; at 10 µM; active compounds read high
[4] = growth suppression of beta-catenin knockout HCT116, pilot screen, human colon tumor cells (AID 823;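 active = cell viability at or below a set limit in both duplicate runs, the limit being the all-compound median minus 4 SD, cut at about 23% in these data, passing the limit was not always enough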;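 note: 0% = wells killed by 20 µM Hyamine and 100% = untreated DMSO cell wells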); settings: CellTiter-Glo, 60 h, at 10 µM, active compounds read low
[5] = growth suppression of PTEN-deleted HCT116, pilot screen, cell-based, HCT116 clonal line, CellTiter-Glo (AID 824;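 active = viability at or below 27.92% in each of two runs, the all-compound median minus 4 SD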;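 note: 0% = 20 µM Hyamine control and 100% = vehicle cell control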); settings: 60 h, at 10 µM, active compounds read low
[6] = inhibitors of the yeast RAM network, pilot screen, dse1pr::URA3 reporter, 5-FOA selection (AID 869;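 active = inhibition over a set limit, the all-compound mean plus 3 SD, in both replicate runs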;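 note: 0% = DMSO wells with no growth and 100% = 10 µM 1-NA-PP1 with full growth; RAM network block rescues cells from 5-FOA so hits raise OD615 growth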); settings: S. cerevisiae dse1pr::URA3 5-FOA growth, OD615, 2 d; at 10 µM; active compounds read high; strain carries analog-sensitive mutant Cbk1 kinase
[7] = RAM signaling pathway blockade in yeast – S. cerevisiae, Pdr1DBD-CYC8 efflux-inhibited sensitized strain, primary screen (AID 1298;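 active = RAM network inhibition above 8.4% in each of two replicates, 3 SD over the compound average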;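 note: 0% = DMSO untreated cells without growth and 100% = 10 µM 1-NA-PP1 full growth; higher means more yeast growth rescued from 5-FOA killing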); settings: S. cerevisiae cbk1-as DSE1-URA3 strain, 5-FOA growth OD615, 2 d; at 50 µM; active compounds read high

Cn1c(=O)oc2cc(S(=O)(=O)N3CCCC(C(=O)N4CCn5c4nc4ccccc45)C3)ccc21 (configuration not stated)
inactive: growth inhibition [1] -8.03% | growth inhibition [2] -7.74% | viability increase [3] -1.54% | viability [4] 77.7% | viability [5] 76.2% | inhibition [6] 0.695% | RAM network inhibition [7] 1.49%

C=CCNc1nc2c(c(=O)n(C)c(=O)n2C)n1CC(=C)C
inactive: growth inhibition [1] -1.17% | growth inhibition [2] 2.97% | viability increase [3] -0.38% | viability [4] 91.2% | viability [5] 91.8% | inhibition [6] -0.15% | RAM network inhibition [7] 1.58%

COC(=O)c1ccc(-n2nnnc2SCC(=O)N2CCCCC2)cc1
inactive: growth inhibition [1] -8.57% | growth inhibition [2] -21.9% | viability increase [3] -3% | viability [4] 85.8% | viability [5] 86.1% | inhibition [6] 0.045% | RAM network inhibition [7] 1.64%

Cc1cc(NC(=O)CSc2nc3c(c(=O)n2-c2ccccc2)SC(C)C3)no1 (configuration not stated)
inactive: growth inhibition [1] -3.02% | growth inhibition [2] -11.7% | viability increase [3] -2.58% | viability [4] 93% | viability [5] 91.2% | inhibition [6] 4.66% | RAM network inhibition [7] 1.22%

C=CCSc1nnc(Cn2c(=O)sc3ccccc32)n1C
inactive: growth inhibition [1] -5.41% | growth inhibition [2] -8.71% | viability increase [3] -0.84% | viability [4] 108% | viability [5] 104% | inhibition [6] -0.685% | RAM network inhibition [7] 0.31%

CCOc1ccc(C2NC(=O)c3n[nH]c(C)c32)cc1 (configuration not stated)
inactive: growth inhibition [1] -3.56% | growth inhibition [2] 8.35% | viability increase [3] 1.63% | viability [4] 107% | viability [5] 103% | inhibition [6] 1.07% | RAM network inhibition [7] 0.36%

Cc1ccc(S(=O)(=O)N=C2SCCCS2)cc1
inactive: growth inhibition [1] -3.74% | growth inhibition [2] 6.67% | viability increase [3] -2.68% | viability [4] 99.2% | viability [5] 99.5% | inhibition [6] 1.31% | RAM network inhibition [7] 2.39%

COC(=O)c1c(NC(=O)CSc2nnnn2-c2ccccc2)sc2c1CCC(C)C2 (configuration not stated)
inactive: growth inhibition [1] -21.3% | growth inhibition [2] -21.2% | viability increase [3] -1.07% | viability [4] 84.4% | viability [5] 78.3% | inhibition [6] 2.46% | RAM network inhibition [7] 10.1%

Cc1cc(C)cc(N(CC(=O)N2CCn3c2nc2ccccc23)S(=O)(=O)c2c(C)noc2C)c1
inactive: growth inhibition [1] -5.97% | growth inhibition [2] 11.2% | viability increase [3] -4.06% | viability [4] 88.9% | viability [5] 90.9% | inhibition [6] 1.79% | RAM network inhibition [7] 10.1%

Cc1nc2ccccn2c1/C(O)=C1\C(=O)C(=O)N(CCCN(C)C)C1c1ccc(Cl)cc1 (configuration not stated)
inactive: growth inhibition [1] -12.2% | growth inhibition [2] -4.13% | viability increase [3] -1.34% | viability [4] 109% | viability [5] 95.9% | inhibition [6] 0.18% | RAM network inhibition [7] -1.78%

O=C(c1ccc(NC2=NC3CS(=O)(=O)CC3S2)cc1)N1CCN(C(=O)c2ccco2)CC1 (configuration not stated)
inactive: growth inhibition [1] -12.1% | growth inhibition [2] -8.33% | viability increase [3] 0.69% | viability [4] 104% | viability [5] 98.3% | inhibition [6] 2.96% | RAM network inhibition [7] 4.06%

CCC(C)Sc1nc2c(c(=O)[nH]c(=O)n2C)n1Cc1ccccc1Cl (configuration not stated)
inactive: growth inhibition [1] -0.795% | growth inhibition [2] 8.91% | viability increase [3] -1.95% | viability [4] 81.6% | viability [5] 82.2% | inhibition [6] 0.75% | RAM network inhibition [7] 4.89%

CCOC(=O)Nc1ccccc1C(=O)N1CCOCC1
inactive: growth inhibition [1] -8.68% | growth inhibition [2] -2.7% | viability increase [3] -0.42% | viability [4] 97.5% | viability [5] 98% | inhibition [6] 1.89% | RAM network inhibition [7] 2.52%

CCC(=O)Nc1nc2c(OC)ccc(OC)c2s1
inactive: growth inhibition [1] -2.06% | growth inhibition [2] 0.075% | viability increase [3] -2.87% | viability [4] 97.5% | viability [5] 94.5% | inhibition [6] 1.07% | RAM network inhibition [7] 2.34%

CN(Cc1ccccc1)S(=O)(=O)c1ccc2[nH]c(=O)oc2c1
inactive: growth inhibition [1] -17.3% | growth inhibition [2] -30.6% | viability increase [3] -0.12% | viability [4] 109% | viability [5] 96% | inhibition [6] 0.425% | RAM network inhibition [7] 5.4%

CCN(Cc1ccccc1)C(=O)Cn1cc2c(n1)CCCC2
inactive: growth inhibition [1] -5.23% | growth inhibition [2] -2.12% | viability increase [3] 1.91% | viability [4] 94% | viability [5] 92.5% | inhibition [6] 2.06% | RAM network inhibition [7] -1.27%

O=C1CN(C(=O)COC(=O)C2CC(=O)N(Cc3ccco3)C2)c2ccccc2N1 (configuration not stated)
inactive: growth inhibition [1] -12% | growth inhibition [2] -16.7% | viability increase [3] -2.08% | viability [4] 102% | viability [5] 104% | inhibition [6] 1.06% | RAM network inhibition [7] 4.09%

Cn1cccc1Cc1nnc(SCC(=O)N2CCCCCC2)n1CCc1ccccc1
inactive: growth inhibition [1] 10% | growth inhibition [2] 25.7% | viability increase [3] -1.8% | viability [4] 95.2% | viability [5] 96.1% | inhibition [6] 2.48% | RAM network inhibition [7] 2.94%

C=CCn1c(-c2ccc(N)cc2)nc2ccccc21
inactive: growth inhibition [1] -6.82% | growth inhibition [2] 3.25% | viability increase [3] -3.72% | viability [4] 93.3% | viability [5] 80.1% | inhibition [6] 1.5% | RAM network inhibition [7] 1.23%

CCCOc1ccc(C2c3c(oc4cc(C)c(C)cc4c3=O)C(=O)N2CCCN(C)C)cc1OCC (configuration not stated)
inactive: growth inhibition [1] -10.6% | growth inhibition [2] -3.15% | viability increase [3] -3.29% | viability [4] 102% | viability [5] 97.7% | inhibition [6] 3.69% | RAM network inhibition [7] -0.16%

CCOC(=O)c1c(N)sc(C(N)=O)c1C
inactive: growth inhibition [1] -17.3% | growth inhibition [2] -8.77% | viability increase [3] -1.19% | viability [4] 95.3% | viability [5] 97.3% | inhibition [6] 1.25% | RAM network inhibition [7] 0.78%

CCN1CCN(CC(=O)Nc2ccc(C)cc2C)C(=O)C1=O
inactive: growth inhibition [1] 2.74% | growth inhibition [2] -6.08% | viability increase [3] -0.23% | viability [4] 98% | viability [5] 97% | inhibition [6] 1.74% | RAM network inhibition [7] -0.71%

CC12CN3CC(C)(CN(C1)C3c1ccc3ccccc3c1O)C2=O (configuration not stated)
inactive: growth inhibition [1] -10.8% | growth inhibition [2] -19.3% | viability increase [3] -0.54% | viability [4] 101% | viability [5] 100% | inhibition [6] -0.515% | RAM network inhibition [7] -0.68%

COc1ccccc1S(=O)Cc1ccc(C(=O)NCc2ccccc2Cl)o1 (configuration not stated)
inactive: growth inhibition [1] -7.49% | growth inhibition [2] -16.8% | viability increase [3] -1.27% | viability [4] 100% | viability [5] 89.7% | inhibition [6] 2.41% | RAM network inhibition [7] 4.64%

COc1cccc(CNC(=O)Cn2cc3c(n2)CCCC3)c1
inactive: growth inhibition [1] -7.1% | growth inhibition [2] 4.65% | viability increase [3] 0.16% | viability [4] 100% | viability [5] 93.2% | inhibition [6] 1.44% | RAM network inhibition [7] 3.05%

Cn1c(=NC(=O)C2CC2)sc2cccc(F)c21
inactive: growth inhibition [1] -10.3% | growth inhibition [2] 8.25% | viability increase [3] -4.82% | viability [4] 88.3% | viability [5] 89% | inhibition [6] 0.96% | RAM network inhibition [7] 6.98%

COc1cc(CC(=O)O)c(C(C)=O)cc1OC
inactive: growth inhibition [1] 0.26% | growth inhibition [2] 0.155% | viability increase [3] -1.29% | viability [4] 100% | viability [5] 102% | inhibition [6] 0.365% | RAM network inhibition [7] -0.36%

Cc1cc(Nc2ccc(Br)c(C)c2)n2nc(C)nc2n1
inactive: growth inhibition [1] -8.54% | growth inhibition [2] 4.61% | viability increase [3] -6.94% | viability [4] 80.9% | viability [5] 84.9% | inhibition [6] 0.65% | RAM network inhibition [7] 6.84%

CC(C)(C)c1ccc(OCC(O)CS(=O)(=O)c2ccccn2)cc1 (configuration not stated)
inactive: growth inhibition [1] -20.8% | growth inhibition [2] -19.1% | viability increase [3] -0.66% | viability [4] 97.8% | viability [5] 94.5% | inhibition [6] -0.5% | RAM network inhibition [7] 4.16%

Cc1ccccc1NC(=O)CN1C(=O)COc2ccc(Cl)cc21
inactive: growth inhibition [1] -14.1% | growth inhibition [2] -18% | viability increase [3] 1.63% | viability [4] 95% | viability [5] 87.9% | inhibition [6] 0.995% | RAM network inhibition [7] 4.92%

COc1ccc(N2CCN(Cc3nc4c(c(=O)[nH]c(=O)n4C)n3Cc3cccc(Cl)c3)CC2)cc1
inactive: growth inhibition [1] -9.21% | growth inhibition [2] -12.3% | viability increase [3] -3.93% | viability [4] 91.6% | viability [5] 77% | inhibition [6] 1.39% | RAM network inhibition [7] 1.83%

Cc1ccc(-c2nnc3n2N=C(c2ccc(Br)cc2)CS3)cc1
inactive: growth inhibition [1] 1.27% | growth inhibition [2] 15.8% | viability increase [3] -2.58% | viability [4] 102% | viability [5] 90.5% | inhibition [6] 2.41% | RAM network inhibition [7] 4.62%

CCN(c1cccc(C)c1)c1ncnc2nc[nH]c12
inactive: growth inhibition [1] -4.6% | growth inhibition [2] 15.6% | viability increase [3] -3.73% | viability [4] 103% | viability [5] 95.9% | inhibition [6] 0.95% | RAM network inhibition [7] 0.64%

CCOC(=O)CNC(=O)Cn1cnc2sc(C)c(S(=O)(=O)N3CCC(C)CC3)c2c1=O
inactive: growth inhibition [1] -5.06% | growth inhibition [2] -1.62% | viability increase [3] -2.55% | viability [4] 94% | viability [5] 93.6% | inhibition [6] 0.32% | RAM network inhibition [7] 4.1%

Clc1cccc(CSc2nnc(-c3ccccn3)n2Cc2ccco2)c1
inactive: growth inhibition [1] -8.18% | growth inhibition [2] 21.1% | viability increase [3] -1.98% | viability [4] 71.4% | viability [5] 75.3% | inhibition [6] 1.69% | RAM network inhibition [7] 12.3%

Brc1ccc(-c2nnc(-c3ccccc3Br)o2)cc1
inactive: growth inhibition [1] 0.385% | growth inhibition [2] -1.09% | viability increase [3] -1.12% | viability [4] 87.9% | viability [5] 79.2% | inhibition [6] 2.09% | RAM network inhibition [7] 11.3%
